The source made the active and inactive calls. No cut-off for these calls is given here.
Tests used:
[1] = Binding affinity to poly(dA-dT)n DNA (unknown origin) assessed as change in melting temperature at 0.3 molar ratio of compound:DNA by spectrophotometric analysis
Summary of the method: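 Thermal melting with poly(dA-dT) in CAC 10 buffer (10 mM cacodylic acid, 1 mM EDTA, 100 mM NaCl, pH 7.0), 1 cm quartz cuvettes, heated at 0.5 °C/min. DNA concentration set by absorbance at 260 nm; 0.3 mol compound per mol DNA, DNA alone as control. Tm taken from peak of first-derivative (dA/dT) curve; ΔTm = Tm complex − Tm free DNA.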

[2] = system: L6; experiment: Cytotoxicity against rat L6 cells; assay type: cell-based
[3] = system: Trypanosoma brucei rhodesiense; experiment: Antitrypanosomal activity against Trypanosoma brucei rhodesiense STIB900 bloodstream forms after 70 hrs by Alamar blue assay; assay type: functional; details: STIB900, 70 h
Summary of the method: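 In vitro viability assay on T. b. rhodesiense strain STIB900; values are the average of duplicate determinations.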

[4] = Selectivity index, ratio of IC50 for rat L6 cells to IC50 for Trypanosoma brucei rhodesiense STIB900 bloodstream forms; assay type: toxicity; details: read-out: Ratio IC50
Summary of the method: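 Selectivity index calculated as IC50 in L6 cells divided by IC50 against T. b. rhodesiense STIB900.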

[5] = system: Trypanosoma brucei rhodesiense; experiment: Antitrypanosomal activity against Trypanosoma brucei rhodesiense STIB900 infected in NMRI mouse assessed as aparasitemic mouse at 5 mg/kg, ip for 4 consecutive days starting from day 3 post infection measured up to day 60 post infection relative to control; assay type: functional
Summary of the method: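 STIB900 acute-stage mouse model of T. b. rhodesiense infection; compound given intraperitoneally at 5 mg/kg daily for four consecutive days (4 × 5 mg/kg), 4 infected mice per group; cure rate reported as mice cured out of 4.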

[6] = system: Trypanosoma brucei rhodesiense; experiment: Potency index, ratio of DAPI IC50 to compound IC50 for Trypanosoma brucei rhodesiense STIB900 bloodstream forms; assay type: functional
[7] = Binding affinity to poly(dA-dT)n DNA minor groove (unknown origin) assessed as positive induced CD signal at 1:20 to 5:20 molar ratio of compound:DNA by CD spectroscopic analysis
Summary of the method: (§1)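 CD spectra recorded at 25 °C in MES 10 buffer (10 mM MES, 100 mM NaCl, 1 mM EDTA) over a series of compound-to-DNA ratios.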

[8] = Binding affinity to poly(dA-dT)n DNA minor groove (unknown origin) assessed as positive induced CD signal at 1:20 to 8:20 molar ratio of compound:DNA by CD spectroscopic analysis; summary of the method: as §1
[9] = system: Mus musculus; experiment: Toxicity in NMRI mouse infected with Trypanosoma brucei rhodesiense STIB900 assessed as death at 5 mg/kg, ip for 4 consecutive days starting from day 3 post infection; assay type: organism-based; details: in vivo
Summary of the method: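 Acute-stage STIB900 mouse model, four infected mice per compound, given 5 mg/kg intraperitoneally once daily on four consecutive days (4 × 5 mg/kg). Deaths among treated mice were counted out of 4, alongside cure of survivors. Other protocol details follow an earlier report.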

## Cc1cc(-c2cc3cc(C(=N)N)ccc3[nH]2)ccc1C(=N)N
[1]
  ΔTm: 15.3 °C
[2]
  IC50: 23500 nM
[3]
  IC50: 3 nM
[4]
  selectivity ratio: 7830
[5]
  Activity: 75%
[6]
  Ratio IC50: 2 - 6

## N=C(N)c1ccc(-c2cc3cc(C(=N)N)ccc3[nH]2)cc1
[1]
  ΔTm: 19.2 °C

## COc1ccc(-c2cc3ccc(C(=N)N)cc3[nH]2)cc1
[1]
  ΔTm: 12.6 °C
[2]
  IC50: 29000 nM
[3]
  IC50: 4870 nM
[4]
  selectivity ratio: 6

## Cc1cc(-c2cc3ccc(C(=N)N)cc3[nH]2)ccc1C(=N)N
[1]
  ΔTm: > 26 °C
[2]
  IC50: 15700 nM
[3]
  IC50: 5 nM
[4]
  selectivity ratio: 3140
[5]
  Activity: 75%
[6]
  Ratio IC50: 2 - 6

## N=C(N)c1ccc2[nH]c(-c3ccc(C(=N)N)o3)cc2c1
[1]
  ΔTm: 21.4 °C
[7]
  Activity: Active
[2]
  IC50: 2700 nM
[3]
  IC50: 3 nM
[4]
  selectivity ratio: 900
[5]
  Activity: 100%
[6]
  Ratio IC50: 2 - 6

## N=C(N)c1ccc(-c2cc3ccc(C(=N)N)cc3[nH]2)nc1
[1]
  ΔTm: 22.1 °C
[8]
  Activity: Active
[2]
  IC50: 3200 nM
[3]
  IC50: 24 nM
[4]
  selectivity ratio: 133
[5]
  Activity: 100%

## N=C(N)c1ccc(-c2cc3cc(C(=N)N)ccc3[nH]2)nc1
[1]
  ΔTm: > 26 °C
[2]
  IC50: 21300 nM
[3]
  IC50: 4 nM
[4]
  selectivity ratio: 5320
[5]
  Activity: 100%
[6]
  Ratio IC50: 2 - 6

## N=C(N)c1ccc2cc(-c3ccc(C(=N)N)o3)[nH]c2c1
[1]
  ΔTm: 11 °C
[2]
  IC50: 7200 nM
[3]
  IC50: 9 nM
[4]
  selectivity ratio: 800
[5]
  Activity: inactive
[9]
  Activity: Toxic
[6]
  Ratio IC50: 2 - 6

## N=C(N)c1ccc(-c2cc3ccc(C(=N)N)cc3[nH]2)cc1 [DAPI]
[1]
  ΔTm: > 27 °C
[7]
  Activity: Active
[4]
  selectivity ratio: 48

## N=C(N)c1ccc2[nH]c(-c3ccc(C(=N)N)nc3)cc2c1
[1]
  ΔTm: 12.1 °C
[2]
  IC50: 1800 nM
[3]
  IC50: 5 nM
[4]
  selectivity ratio: 394
[5]
  Activity: 25%
[6]
  Ratio IC50: 2 - 6

## N=C(N)c1ccc2cc(-c3ccc(C(=N)N)nc3)[nH]c2c1
[1]
  ΔTm: 15.3 °C
[2]
  IC50: 2000 nM
[3]
  IC50: 3 nM
[4]
  selectivity ratio: 667
[5]
  Activity: 25%
[6]
  Ratio IC50: 2 - 6

## COc1cc(C(=N)N)ccc1-c1cc2ccc(C(=N)N)cc2[nH]1
[1]
  ΔTm: > 26 °C
[7]
  Activity: Active
[2]
  IC50: 29600 nM
[3]
  IC50: 6 nM
[4]
  selectivity ratio: 4880
[5]
  Activity: 100%
[6]
  Ratio IC50: 2 - 6

## N=C(N)c1ccc2cc(-c3ccc(C(=N)N)s3)[nH]c2c1
[1]
  ΔTm: 10 °C
[2]
  IC50: 4500 nM
[3]
  IC50: 11 nM
[4]
  selectivity ratio: 409
[6]
  Ratio IC50: 2 - 6

From ChEMBL document CHEMBL4004827, “Exploration of DAPI analogues: Synthesis, antitrypanosomal activity, DNA binding and fluorescence properties” (Eur J Med Chem, 2017)
